The values that follow come from ChEMBL document CHEMBL1142128, “Hygromycin B inhibition of protein synthesis and ribosome biogenesis in Escherichia coli” (Antimicrob Agents Chemother, 2007).

What is called IC50 is the midpoint of a concentration-inhibition curve. One may read the inhibition as the percentage by which the read-out fell short of the control. Broadly, the MIC is the lowest concentration that inhibits growth of the organism.

SMILES strings stand for the structures. ≈ marks a conversion by molar mass, not a printed value.

Assay [1] concerns Escherichia coli. Description: Decrease in 23S RNA accumulation in Escherichia coli at 25 ug/ml. The assay is classed as functional. Further details: scale not given: the % may be the effect or the level left. The essentials:
(§1)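 E. coli grown in TSB across a range of hygromycin B concentrations, plus an untreated control. Total RNA was extracted from 1 ml of cells. Samples (5 µl at 200 ng/µl) were run on an Agilent Bioanalyzer RNA 6000 chip under total-RNA conditions, and RNA species were read from fluorescence electropherograms.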

Assay [2] concerns Escherichia coli. In words: Increase in 16S precursor accumulation in Escherichia coli at 75 ug/ml. The format is functional. In a few lines: as §1
Assay [3] relates to Escherichia coli. In words: Increase in 16S precursor accumulation in Escherichia coli at 25 ug/ml. The assay is classed as functional. The essentials: as §1
Assay [4] relates to Escherichia coli. Description: Effect on 16S rRNA accumulation in Escherichia coli at 50 ug/ml. The assay is classed as functional. In a few lines: as §1
The test system of assay [5] is Escherichia coli. Description: Effect on small RNA accumulation in Escherichia coli at 100 ug/ml. The assay is classed as functional. In a few lines:
as §1

The nature of assay [6]: Inhibition of 30S ribosomal-subunit assembly in Escherichia coli. In a few lines: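 E. coli in TSB at 37°C were labelled with [3H]uridine (1 µCi/ml, 1 µg/ml) for two doublings, with or without drug. Label was chased with uridine at 50 µg/ml final for 15 min. The 30S share of total gradient cpm was compared with control; IC50 derived; means of two.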
For assay [7], the system named is Escherichia coli. In words: Effect on 16S rRNA accumulation in Escherichia coli at 25 ug/ml. The assay is classed as functional. In a few lines: as §1
Assay [8] deals with Escherichia coli. Description: Decrease in 23S RNA accumulation in Escherichia coli at 100 ug/ml. Set-up: scale not given: the % may be the effect or the level left. The format is functional. The essentials:
as §1

Assay [9] relates to Escherichia coli. Description: Effect on small RNA accumulation in Escherichia coli at 50 ug/ml. The format is functional. The essentials:
as §1

For assay [10], the system named is Escherichia coli. In words: Effect on small RNA accumulation in Escherichia coli at 25 ug/ml. The assay is classed as functional. In a few lines:
as §1

The test system of assay [11] is Escherichia coli. Description: Inhibition of viable cells in Escherichia coli at 20 ug/ml. The assay is classed as functional. In a few lines: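 E. coli grown at 37°C in TSB with or without drug. Viable cells were counted as colonies after serial dilution. Results are given as percent decrease versus untreated control; means of two determinations.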
Assay [12] deals with Escherichia coli. Description: Reduction of growth rate in Escherichia coli at 25 ug/ml. The format is functional. Further details: scale not given: the % may be the effect or the level left.
The test system of assay [13] is Escherichia coli. In words: Decrease in 23S RNA accumulation in Escherichia coli at 75 ug/ml. Further details: scale not given: the % may be the effect or the level left. The assay is classed as functional. In a few lines: as §1
Assay [14] has as its system Escherichia coli. In words: Increase in 16S precursor accumulation in Escherichia coli at 100 ug/ml. The format is functional. The essentials: as §1
The test system of assay [15] is Escherichia coli. In words: Effect on 16S rRNA accumulation in Escherichia coli at 75 ug/ml. The assay is classed as functional. In a few lines: as §1
The subject of assay [16] is Escherichia coli. In words: Antimicrobial activity against Escherichia coli. The format is functional. In a few lines: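 Broth dilution MIC; E. coli grown at 37°C in tryptic soy broth (TSB) with and without hygromycin B.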
The subject of assay [17] is Escherichia coli. In words: Inhibition of protein synthesis in Escherichia coli measured as incorporation of [35S]methionine. The format is functional, organism-based. The essentials: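 E. coli in TSB at 37°C, with or without drug, received [35S]methionine (1 µCi/ml). Samples (0.4 ml) were taken every 5 min for 15 min, precipitated with 20% TCA, collected on glass-fibre filters, washed with 10% TCA, and scintillation-counted. IC50 derived from the concentration series; means of two.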

For assay [18], the system named is Escherichia coli. Description: Decrease in 23S RNA accumulation in Escherichia coli at 50 ug/ml. The assay is classed as functional. Further details: scale not given: the % may be the effect or the level left. The essentials:
as §1

Assay [19] has as its system Escherichia coli. Description: Increase in 16S precursor accumulation in Escherichia coli at 50 ug/ml. The format is functional. The essentials: as §1
Assay [20] deals with Escherichia coli. Description: Effect on 16S rRNA accumulation in Escherichia coli at 100 ug/ml. The format is functional. In a few lines:
as §1

For assay [21], the system named is Escherichia coli. In words: Effect on small RNA accumulation in Escherichia coli at 75 ug/ml. The format is functional. In a few lines: as §1

With `CN[C@H]1C[C@@H](N)[C@H](O)[C@@H](O[C@@H]2O[C@H](CO)[C@H](O)[C@H]3O[C@@]4(O[C@H]23)O[C@H]([C@H](N)CO)[C@H](O)[C@H](O)[C@H]4O)[C@@H]1O`, the Activity is recorded as 13.5% in the assay with Escherichia coli [1]; 1.1% in the assay on Escherichia coli [2]; 0.5% with Escherichia coli [3]; 10.4% in the assay with Escherichia coli [4]; 68.8% with Escherichia coli [5]; 10.4% in the assay on Escherichia coli [7]. The Activity in the assay on Escherichia coli [8] came out at 10%; with Escherichia coli [9], 62.8%; in the assay with Escherichia coli [10], 59%; with Escherichia coli [12] it was 50%; in the assay with Escherichia coli [13], 12.7%; in the assay on Escherichia coli [14], 1.2%. Further, the Activity with Escherichia coli [15] is reported as 7.3%; in the assay with Escherichia coli [18], 12.5%; in the assay on Escherichia coli [19] it was 0.75%; in the assay on Escherichia coli [20], 4.8%; with Escherichia coli [21], 64.5%. In addition, the IC50 was determined as 65 µg/mL (≈ 123 µM) in [6] and 16 µg/mL (≈ 30.3 µM) in the assay on Escherichia coli [17]. Besides, the inhibition at 20 µg/mL with Escherichia coli [11] was 50%. The MIC in the assay with Escherichia coli [16] was found to be 150 µg/mL (≈ 284 µM).
